These results are taken from PubChem BioAssay AID651560 (Sanford-Burnham Center for Chemical Genomics, 2012).

Out of some 360,000 compounds screened, about 820 (0.23%) were called active. This is one part of a sample in which actives are shown more often than they occur. Unmarked numbers belong to inactive results.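 How the source made its calls: active means compounds that cut the enzyme signal by at least half of the control window in the single-dose screen; inactive means the rest.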

Low molecular weight phosphotyrosine protein phosphatase (Homo sapiens), sequence (P24666 whole entry, looked up): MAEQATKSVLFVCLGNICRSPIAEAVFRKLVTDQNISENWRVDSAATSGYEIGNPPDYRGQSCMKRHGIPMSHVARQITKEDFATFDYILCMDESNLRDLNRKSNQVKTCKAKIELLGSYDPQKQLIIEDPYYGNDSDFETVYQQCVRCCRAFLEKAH

This experiment concerns the target Low molecular weight phosphotyrosine protein phosphatase (Homo sapiens) (UniProt P24666). The experiment in a line: LMPTP phosphatase inhibitors, primary screen, biochemical, fluorescence intensity, uHTS (AID 651560).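 Further: plate controls were DMSO wells with enzyme plus substrate for no effect and substrate without enzyme for full effect.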 Conditions: recombinant LMPTP-A, OMFP fluorogenic substrate, at 20 µM, active compounds read high. Summed up: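 Buffer or medium: Bis-Tris pH 6.0, DTT, detergent; Assay system: LMPTP-A enzyme; Quantity: 0.625 nM enzyme; Detection: endpoint fluorescence intensity; Times: 50 min dark incubation at room temperature; Controls: substrate-only low control, DMSO enzyme-plus-substrate high control; Doses: single 20 µM dose; Read-out: percent inhibition versus substrate-only and uninhibited controls; Reagent: 400 µM OMFP.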
By inhibition is commonly meant the drop in the measured response relative to a control, in per cent. As to `C=C1c2c(Cl)ccc(O)c2C(O)=C2C(=O)[C@]3(O)C(O)=C(C(N)=O)C(=O)[C@@H](N(C)C)[C@@H]3[C@@H](O)C12` (stereo not given in full), the inhibition was 72.5% (active).

For `CCn1ccnc1CNC(=O)CC1C(=O)NCCN1Cc1ccc(F)cc1Cl` (stereo not given), the inhibition is 1.38%.

Take `CC1(C(=O)NCc2ccccc2)CN(S(C)(=O)=O)CC(=O)N1CC(F)(F)F` (stereo not given): the inhibition was -0.703%.

Take `O=C(CO/N=C/c1ccccc1OC(F)F)NC1CCCC1`: the inhibition was -0.427%.

Regarding `COCc1ccc(CN2CCC(Oc3ccc(C(=O)NCc4ccccn4)cc3)CC2)o1`, the inhibition was -0.769%.

As for `CN(CCC1CCOCC1)C(=O)CC1C(=O)NCCN1Cc1cccc(F)c1` (stereo not given), the inhibition was -1.38%.

On to `O=S(=O)(c1ccc(F)cc1)N1CCN(C(=S)NCc2ccco2)CC1`, for which the inhibition was 0.0562%.

As to `CC(C)(C)S(=O)(=O)c1ccccc1-c1noc(-c2ccccc2)c1C(N)=O`, the inhibition is -0.802%.

Turning to `O=C(NCc1ccc2c(c1)OCO2)c1c(O)nc2sccn2c1=O`, the inhibition is 53.5% (active).

Take `Cc1sc2ncnc(SCC(=O)Nc3ccc(CN4CCCC4)cc3)c2c1C`: the inhibition was 23.7%.

For `COCCCNC(=O)C1CC(=O)N(CCc2ccccc2)C1` (stereo not given), the inhibition was -0.151%.

For `O=C(COC(=O)C1CCCCC1)Nc1ccc([N+](=O)[O-])cc1`, the inhibition is 0.534%.

For `Cn1c(C(=O)OC(C(=O)NC2CCCCC2)c2ccccn2)cc2sccc21` (stereo not given), the inhibition was 0.323%.

Consider `CCCc1ccc(-c2c(C)sc(NC(=O)c3ccnn3C)c2C#N)cc1`, for which the inhibition is 1.55%.

As for `CC1(C)C2CC=C(/C=N/NC(=O)c3ccc(Cl)cc3)C1C2` (stereo not given), the inhibition was -2.83%.

Consider `O=c1c2cc(-c3ccccc3)sc2nc2n1N=C(c1cccs1)CS2`, for which the inhibition was 61.5% (active).

With `O=c1c(-c2ccccc2)cnc2n1CCS2`, the inhibition was -1.57%.

Consider `CCOc1ccccc1NC(=O)C1CCCN(C(=O)Nc2ccccc2)C1` (stereo not given), for which the inhibition is -1.09%.

On to `O=C(CO/N=C/c1ccccc1O)NNC(=O)c1ccccc1Cl`, for which the inhibition is -0.137%.

In the case of `NS(=O)(=O)c1ccc(CCNC(=O)COC(=O)COc2cccc(C(F)(F)F)c2)cc1`, the inhibition was -0.314%.

As for `C=CC1=C(C(=O)O)N2C(=O)[C@@H](NC(=O)/C(=N/OCC(=O)O)c3csc(N)n3)[C@H]2SC1`, the inhibition is 77.9% (active).

In the case of `CC(Oc1ccc(F)cc1F)C(=O)/C=C/N(C)C` (stereo not given), the inhibition was 0.234%.

On to `C=CCn1c(=O)n(C)c2c(=O)n(C)c(=O)n(C)c21`, for which the inhibition was 0.217%.

As to `CCOc1ccc(N(CC(=O)NC2CCCCCC2)S(=O)(=O)c2c(C)[nH]c(=O)[nH]c2=O)cc1`, the inhibition is -1.41%.

As for `CCOC(=O)N1CCN(Cc2nc3ccc([N+](=O)[O-])cc3c(=O)n2-c2cccc(OC)c2)CC1`, the inhibition is -0.855%.

Turning to `CCN(CCn1cccn1)Cc1cn[nH]c1-c1ccc(OC)cc1F`, the inhibition is -1.15%.

Take `O=C(CCN1C(=O)[C@@H]2Cc3ccccc3CN2C1=O)NCc1ccccc1`: the inhibition is 0.0399%.

As to `Cc1ccc(C(=O)NNC(=O)c2cc3cc4ccccc4nc3s2)cc1`, the inhibition is 50.6% (active).

As to `O=C(CNC(=O)c1cc2c(s1)CCC2)Nc1ccccc1Br`, the inhibition is 5.93%.

As to `C[C@@H](C(=O)Nc1ccc2ccccc2c1)[C@@H]1C[C@@]1(C)[C@@H](NC(=O)c1cccnc1)c1ccccc1`, the inhibition was 0.267%.
